Test results: EPA's CvTdb concentration-time database
Blank lines part the entries; values can stand above or below the compound they belong to.

Assays:
[1] = system: Rat; test: concentration in brain after dosing; conditions: 1848 h; dosed: Perfluorodecanoic acid; 10 mg/kg; oral; Male; Harlan Sprague Dawley
[2] = system: Rat; test: concentration in plasma after dosing; conditions: dosed: Perfluorodecanoic acid, 2 mg/kg, iv, Male, F344
[3] = system: Rat; test: concentration in liver after dosing; conditions: 1848 h; dosed: Perfluorodecanoic acid; 10 mg/kg; oral; Male; Harlan Sprague Dawley
[4] = system: Rat; test: concentration in plasma after dosing; conditions: dosed: Perfluorodecanoic acid, 2 mg/kg, iv, Male, F344; remark: listed apart in the source
[5] = system: Rat; test: concentration in plasma after dosing; conditions: 2 h; dosed: Di-n-butyl phthalate; 50 mg/kg; oral; Male; Sprague-Dawley
[6] = system: Rat; test: concentration in plasma after dosing; conditions: 2 h; dosed: Di-n-butyl phthalate; 50 mg/kg; oral; Male; Sprague-Dawley; remark: listed apart in the source
[7] = system: Rat; test: concentration in plasma after dosing; conditions: 24 h; dosed: Di-n-butyl phthalate; 100 mg/kg; oral; Male; Sprague-Dawley
[8] = system: Rat; test: concentration in plasma after dosing; conditions: 1 h; dosed: Di-n-butyl phthalate; 100 mg/kg; oral; Male; Sprague-Dawley
[9] = system: Rat; test: concentration in plasma after dosing; conditions: 2 min; dosed: dichloroacetic acid; 10 mg/kg; iv; Male; F344
[10] = system: Rat; test: concentration in plasma after dosing; conditions: dosed: dichloroacetic acid, 100 mg/kg, oral, Male, F344
[11] = system: human; test: concentration in plasma after dosing; negative times count back from the end of exposure; conditions: dosed: trichloroethylene, 100 ppm, inhalation, duration: 4 hr, person
Procedure, shortened: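 Concentration-versus-time or amount-versus-time points were compiled from published in vivo toxicokinetic studies and from two structured collections. The studies were found by PubMed searching, classifier screening and manual review. Points were mostly digitised from plot screenshots with WebPlotDigitizer, otherwise copied from tables, and kept in the reported units. Dose, route, subject details and medium were curated by hand from each paper, and sampling and analytical methods follow each source and were often unreported.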

[12] = system: Rat; test: concentration in plasma after dosing; conditions: 40 min; dosed: dichloroacetic acid; 40 mg/kg; oral; Female; Harlan Sprague Dawley
[13] = system: Rat; test: concentration in plasma after dosing; conditions: dosed: Wyeth-14643, 2.0 mg/kg, oral, Male, Sprague-Dawley
[14] = system: Rat; test: concentration in plasma after dosing; conditions: 0.25 h; dosed: Wyeth-14643; 2.0 mg/kg; iv; Male; Sprague-Dawley
[15] = system: Rat; test: concentration in liver after dosing; conditions: 2 h; dosed: Bis 2-Chloroethoxy Methane; 20 mg/kg; iv; Female; F344
[16] = system: Rat; test: concentration in plasma after dosing; conditions: 2 h; dosed: Bis 2-Chloroethoxy Methane; 40 mg/kg; iv; Male; Harlan Sprague Dawley
[17] = system: Rat; test: concentration in thymus after dosing; conditions: 4 h; dosed: Bis 2-Chloroethoxy Methane; 20 mg/kg; iv; Male; F344
[18] = system: Rat; test: concentration in heart after dosing; conditions: 3 h; dosed: Bis 2-Chloroethoxy Methane; 20 mg/kg; iv; Female; F344
[19] = system: Rat; test: concentration in plasma after dosing; conditions: 10 min; dosed: Bis 2-Chloroethoxy Methane; 20 mg/kg; iv; Female; F344
[20] = system: Rat; test: concentration in liver after dosing; conditions: 20 min; dosed: Bis 2-Chloroethoxy Methane; 20 mg/kg; iv; Male; F344
[21] = system: Rat; test: concentration in thymus after dosing; conditions: 8 h; dosed: Bis 2-Chloroethoxy Methane; 20 mg/kg; iv; Female; Harlan Sprague-Dawley
[22] = system: Rat; test: concentration in plasma after dosing; conditions: dosed: Bis 2-Chloroethoxy Methane, 40 mg/kg, iv, Male, Harlan Sprague Dawley
[23] = system: Rat; test: concentration in plasma after dosing; conditions: 6 h; dosed: Bis 2-Chloroethoxy Methane; 20 mg/kg; iv; Female; F344
[24] = system: Rat; test: concentration in brain after dosing; conditions: 6 h; dosed: Fluorotelomer alcohol 8+2; 24 mg/kg; oral; Male; Harlan Sprague Dawley
[25] = system: Rat; test: concentration in plasma after dosing; conditions: dosed: Fluorotelomer alcohol 8+2, 24 mg/kg, oral, Male, Harlan Sprague Dawley
[26] = system: Rat; test: concentration in plasma after dosing; conditions: 40 min; dosed: Thiodiglycolic Acid; 20 mg/kg; iv; Female; Harlan Sprague Dawley
[27] = system: Rat; test: concentration in plasma after dosing; conditions: 40 min; dosed: Thiodiglycolic Acid; 20 mg/kg; iv; Male; Harlan Sprague Dawley
[28] = system: Rat; test: concentration in liver after dosing; conditions: 6.667 h; dosed: Thiodiglycolic Acid; 20 mg/kg; iv; Female; Harlan Sprague Dawley
[29] = system: Rat; test: concentration in heart after dosing; conditions: 5.333 h; dosed: Thiodiglycolic Acid; 20 mg/kg; iv; Female; Harlan Sprague Dawley
[30] = system: Rat; test: concentration in thymus after dosing; conditions: 2 h; dosed: Thiodiglycolic Acid; 20 mg/kg; iv; Female; Harlan Sprague Dawley
[31] = system: Rat; test: concentration in heart after dosing; conditions: 3 h; dosed: Thiodiglycolic Acid; 20 mg/kg; iv; Female; Harlan Sprague Dawley
[32] = system: Rat; test: concentration in heart after dosing; conditions: 10 min; dosed: Thiodiglycolic Acid; 20 mg/kg; iv; Male; F344
[33] = system: Rat; test: concentration in liver after dosing; conditions: 5.333 h; dosed: Thiodiglycolic Acid; 20 mg/kg; iv; Male; Harlan Sprague Dawley
[34] = system: Rat; test: concentration in plasma after dosing; conditions: 0.5 h; dosed: Primidone; 30 mg/kg; oral; Male; F344
[35] = system: Rat; test: concentration in plasma after dosing; conditions: 3 h; dosed: Primidone; 130 mg/kg; oral; Female; F344

SMILES: O=C(O)C(F)(F)C(F)(F)C(F)(F)C(F)(F)C(F)(F)C(F)(F)C(F)(F)C(F)(F)C(F)(F)F [Perfluorodecanoic acid]
concentration in brain [1]: 644 ng/g | concentration in plasma ([2]; 24 h): 5580 ng/mL | concentration in plasma ([2]; 1848 h): 884 ng/mL | concentration in liver [3]: 27600 ng/g | concentration in plasma ([4]; 1 h): 6010 ng/mL | concentration in plasma ([4]; 528 h): 3220 ng/mL | concentration in plasma ([4]; 3360 h): 204 ng/mL

SMILES: CCCCOC(=O)c1ccccc1C(=O)O [Mono-n-butyl phthalate]
concentration in plasma [5]: 3690 ng/mL | concentration in plasma [6]: 809 ng/mL | concentration in plasma [7]: 2770 ng/mL | concentration in plasma [8]: 27100 ng/mL

SMILES: O=C(O)C(Cl)Cl [dichloroacetic acid]
concentration in plasma [9]: 22900 ng/mL | concentration in plasma ([10]; 10 min): 8230 ng/mL | concentration in plasma ([10]; 4 h): 25900 ng/mL | concentration in plasma ([11]; 0 h): 12 ng/mL | concentration in plasma ([11]; -2 h, during exposure): 8 ng/mL | concentration in plasma ([11]; -3 h, during exposure): 6 ng/mL | concentration in plasma [12]: 10600 ng/mL

concentration in plasma ([13]; 0.25 h): 912 ng/mL | concentration in plasma ([13]; 4 h): 257 ng/mL | concentration in plasma [14]: 9460 ng/mL
SMILES: Cc1cccc(Nc2cc(Cl)nc(SCC(=O)O)n2)c1C

SMILES: ClCCOCOCCCl [Bis 2-Chloroethoxy Methane]
concentration in liver [15]: 70.7 ng/g | concentration in plasma [16]: 1290 ng/mL | concentration in thymus [17]: 72.9 ng/g | concentration in heart [18]: 158 ng/g | concentration in plasma [19]: 9470 ng/mL | concentration in liver [20]: 3690 ng/g | concentration in thymus [21]: 13.1 ng/g | concentration in plasma ([22]; 1 h): 4820 ng/mL | concentration in plasma ([22]; 9.667 h): 15.4 ng/mL | concentration in plasma [23]: 16.9 ng/mL

concentration in brain [24]: 323 ng/g | concentration in plasma ([25]; 5 min): 8.46 ng/mL | concentration in plasma ([25]; 9 h): 44.8 ng/mL
SMILES: OCCC(F)(F)C(F)(F)C(F)(F)C(F)(F)C(F)(F)C(F)(F)C(F)(F)C(F)(F)F [Fluorotelomer alcohol 8+2]

SMILES: O=C(O)CSCC(=O)O [Thiodiglycolic Acid]
concentration in plasma [26]: 4780 ng/mL | concentration in plasma [27]: 3090 ng/mL | concentration in liver [28]: 7100 ng/g | concentration in heart [29]: 321 ng/g | concentration in thymus [30]: 1910 ng/g | concentration in heart [31]: 620 ng/g | concentration in heart [32]: 8210 ng/g | concentration in liver [33]: 22900 ng/g

SMILES: CCC1(c2ccccc2)C(=O)NC(=O)NC1=O [Phenobarbital]
concentration in plasma [34]: 330 ng/mL | concentration in plasma [35]: 5510 ng/mL
